What was measured:
[1] = organism: Rattus norvegicus; assay: Percent injected dose per gram spleen at 1 hr; assay type: functional
In short: (§1)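 Immature (25 day) female Sprague-Dawley rats (ca. 50 g) were dosed iv (jugular or tail vein) in ethanol plus 0.9% NaCl/rat serum (1:1). Doses were 2 μCi of [125I]iodonorhexestrol (≤15 pmol/dose), or 2 μCi each of [77Br]bromonorhexestrol (≤1.25 pmol/dose) and 16α-[125I]iodoestradiol (2 pmol/dose). Rats were killed at 1, 3 or 6 h; blood and tissues were weighed and γ-counted. Thyroid weight assumed 0.005 g/100 g body weight. Mean ± SD.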

[2] = Uterus/blood distribution ratio was measured in immature female rats at 1 hr; assay type: functional; in short: as §1
[3] = organism: Rattus norvegicus; assay: Percent injected dose per gram liver at 1 hr; assay type: functional; in short: as §1
[4] = Thyroid/blood distribution ratio was determined in immature female rats at 1 hr; assay type: functional; in short: as §1
[5] = Kidney/blood distribution ratio was determined in immature female rats at 1 hr; assay type: functional
In short: (§2)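 Immature (25-day, ca. 50 g) Sprague-Dawley female rats received an iv injection (jugular or tail vein) of HPLC-purified tracer in ethanol plus 0.9% NaCl/rat serum 1:1. Doses were 2 μCi [125I]iodo tracer (≤15 pmol), or 2 μCi [77Br]bromo tracer (≤1.25 pmol) with 2 μCi 16α-[125I]iodoestradiol. Animals were killed at 1 h; blood and tissues were weighed and γ-counted. Blocking: coinjected unlabeled estradiol, 9 μg (iodo) or 18 μg (bromo). Mean ± SD.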

[6] = Muscle/blood distribution ratio was determined in immature female rats at 6 hr; assay type: functional
In short: (§3)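 Dual-label study in immature 25-day female Sprague-Dawley rats (ca. 50 g). Each received 2 μCi [77Br]bromo tracer (≤1.25 pmol/dose) and 2 μCi 16α-[125I]iodoestradiol (2 pmol/dose) by tail or jugular vein, in ethanol diluted with saline/rat serum 1:1. Rats were killed at 3 or 6 h; blood and 11 tissues were weighed and counted. Five rats per time point; mean ± SD.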

[7] = organism: Rattus norvegicus; assay: Percent injected dose per gram Uterus at 1 hr; assay type: functional; in short: as §2
[8] = organism: Rattus norvegicus; assay: Percent injected dose per gram thyroid at 3h; assay type: functional, Thyroid gland; in short: as §1
[9] = organism: Rattus norvegicus; assay: Percent injected dose per gram Uterus at 1 hr with unlabeled estradiol; assay type: functional; in short: as §2
[10] = organism: Rattus norvegicus; assay: Percent injected dose per gram Muscle at 3h; assay type: functional; in short: as §3
[11] = organism: Rattus norvegicus; assay: Percent injected dose per gram Uterus at 6 hr; assay type: functional; in short: as §3
[12] = organism: Rattus norvegicus; assay: Percent injected dose per gram lung at 1 hr; assay type: functional; in short: as §1
[13] = organism: Rattus norvegicus; assay: Percent injected dose per gram liver at 1 hr with unlabeled estradiol; assay type: functional
In short: (§4)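 Same iv biodistribution in immature female rats, killed at 1 h, with unlabeled estradiol coinjected to block receptor uptake: 9 μg with [125I]iodonorhexestrol (3 rats), 18 μg with the [77Br]bromonorhexestrol/16α-[125I]iodoestradiol pair (5 rats). Tissue and blood radioactivity were counted as % injected dose/g and tissue-to-blood ratio.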

[14] = organism: Rattus norvegicus; assay: Percent injected dose per gram kidney at 6 hr; assay type: functional; in short: as §3
[15] = Esophagus/blood distribution ratio was determined in immature female rats at 1 hr with unlabeled estradiol; assay type: functional; in short: as §2
[16] = Kidney/blood distribution ratio was determined in immature female rats at 6 hr; assay type: functional; in short: as §3
[17] = organism: Rattus norvegicus; assay: Percent injected dose per gram Ovaries at 1 hr; assay type: functional; in short: as §2
[18] = organism: Rattus norvegicus; assay: Percent injected dose per gram esophagus at 1 hr; assay type: functional; in short: as §2
[19] = organism: Rattus norvegicus; assay: Percent injected dose per gram thyroid at 1 hr with unlabeled estradiol; assay type: functional, Thyroid gland; in short: as §4
[20] = Esophagus/blood distribution ratio was determined in immature female rats at 1 hr; assay type: functional; in short: as §2
[21] = Uterus/blood distribution ratio was measured in immature female rats at 6 hr; assay type: functional; in short: as §1
[22] = Muscle/blood distribution ratio was determined immature female rats at 1 hr with unlabeled estradiol; assay type: functional; in short: as §2
[23] = Lung/blood distribution ratio was determined in immature female rats at 1 hr with unlabeled estradiol; assay type: functional; in short: as §2
[24] = Lung/blood distribution ratio was determined in immature female rats at 6 hr; assay type: functional; in short: as §3
[25] = Thyroid/blood distribution ratio was determined in immature female rats at 6 hr; assay type: functional; in short: as §1
[26] = organism: Rattus norvegicus; assay: Percent injected dose per gram esophagus at 6 hr; assay type: functional; in short: as §3
[27] = organism: Rattus norvegicus; assay: Percent injected dose per gram spleen at 1 hr with unlabeled estradiol; assay type: functional; in short: as §4
[28] = organism: Rattus norvegicus; assay: Percent injected dose per gram blood at 1 hr with unlabeled estradiol; assay type: functional; in short: as §2
[29] = organism: Rattus norvegicus; assay: Percent injected dose per gram spleen at 6 hr; assay type: functional; in short: as §1
[30] = organism: Rattus norvegicus; assay: Percent injected dose per gram Ovaries at 3h; assay type: functional; in short: as §3
[31] = Tissue/blood distribution ratio was measured in immature female rats at 3h; assay type: functional; in short: as §1
[32] = organism: Rattus norvegicus; assay: Percent injected dose per gram kidney at 1 hr; assay type: functional; in short: as §2
[33] = organism: Rattus norvegicus; assay: Percent injected dose per gram Ovaries at 6 hr; assay type: functional; in short: as §3
[34] = Spleen/blood distribution ratio was determined immature female rats at 1 hr; assay type: functional; in short: as §1
[35] = Thyroid/blood distribution ratio was determined in immature female rats at 1 hr with unlabeled estradiol; assay type: functional; in short: as §4
[36] = Ovary/blood distribution ratio was determined in immature female rats at 1 hr with unlabeled estradiol; assay type: functional; in short: as §2
[37] = Uterus/blood distribution of compound was measured in immature female rats at 1 hr with unlabeled estradiol; assay type: functional; in short: as §4
[38] = organism: Rattus norvegicus; assay: Percent injected dose per gram thyroid at 6 hr; assay type: functional, Thyroid gland; in short: as §1
[39] = Lung/blood distribution ratio was determined in immature female rats at 1 hr; assay type: functional; in short: as §2
[40] = organism: Rattus norvegicus; assay: Percent injected dose per gram blood at 1 hr; assay type: functional; in short: as §2

## C[C@]12CC[C@@H]3c4ccc(O)cc4CC[C@H]3[C@@H]1C[C@@H](I)[C@@H]2O
[1]
  Injected dose: 0.43%
[2]
  Ratio: 9.54
[3]
  Injected dose: 2.37%
[4]
  Ratio: 30.8
[5]
  Ratio: 2
[6]
  Ratio: 0.27
[7]
  Injected dose: 9.59%
[8]
  Injected dose: 190.9%
[9]
  Injected dose: 1.81%
[10]
  Injected dose: 0.15%
[11]
  Injected dose: 1.57%
[12]
  Injected dose: 0.75%
[13]
  Injected dose: 4.91%
[14]
  Injected dose: 0.4%
[15]
  Ratio: 0.95
[16]
  Ratio: 3.49
[17]
  Injected dose: 4.17%
[18]
  Injected dose: 0.49%
[19]
  Injected dose: 11.9%
[20]
  Ratio: 0.62
[21]
  Ratio: 9.14
[22]
  Ratio: 0.5
[23]
  Ratio: 1.08
[24]
  Ratio: 0.93
[25]
  Ratio: 472.6
[26]
  Injected dose: 0.14%
[27]
  Injected dose: 0.79%
[28]
  Injected dose: 1.22%
[29]
  Injected dose: 0.08%
[30]
  Injected dose: 1.75%
[31]
  Ratio: 1
[32]
  Injected dose: 1.48%
[33]
  Injected dose: 0.52%
[34]
  Ratio: 0.46
[35]
  Ratio: 44.5
[36]
  Ratio: 1.36
[37]
  Ratio: 1.37
[38]
  Injected dose: 276.6%
[39]
  Ratio: 0.86
[40]
  Injected dose: 0.47%

From ChEMBL document CHEMBL1121966, “(2R*,3S*)-1-[125I]Iodo-2,3-bis(4-hydroxyphenyl)pentane ([125I]iodonorhexestrol) and (2R*,3S*)-1-[77Br]Bromo-2,3-bis(4-hydroxyphenyl)pentane ([77Br]bromonorhexestrol), two gamma-emitting estrogens that show receptor-mediated uptake by target tissues in vivo” (1982)
